Measured values reported in ChEMBL document CHEMBL2176921, “Nitazoxanide Disrupts Membrane Potential and Intrabacterial pH Homeostasis of Mycobacterium tuberculosis” (ACS Med Chem Lett, 2011).
Converted amounts (≈) assume the structure as drawn. The source made the active and inactive calls. The calls are words filed in the database; no cut-off is given here.

What was measured:
[1] = test system: Mycobacterium tuberculosis; assay: Antitubercular activity against Mycobacterium tuberculosis H37Rv assessed as disruption of membrane potential at 5 uM after 20 mins at pH 7.4 by DiOC2-based spectrofluorimetric analysis; type: functional, organism-based
How it was run: (§1)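 H37Rv grown to mid-log (OD580 ~0.6), resuspended to OD580 ~1.0 in 7H9 with 0.2% glycerol, 0.2% dextrose, 0.085% NaCl, 0.02% Tyloxapol at set pH (7.4, 5.5, 4.5; 5.5 also with 0.5 mM NaNO2). Compound added at 0.002–20 μg/mL final, then 15 μM DiOC2 for 20 min at room temperature, washed. Controls: CCCP 5 μM, rifampicin 0.4 μg/mL, DMSO. Red (488/610)/green (488/530) fluorescence ratio; triplicates, two experiments.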

[2] = test system: Mycobacterium tuberculosis H37Rv; assay: Drug metabolism in Mycobacterium tuberculosis H37Rv assessed as tizoxanide formation at 1 to 10 fold MIC after 16 hrs by LC/MS analysis; type: ADME, organism-based; conditions: in vivo
[3] = test system: Mycobacterium tuberculosis; assay: Antitubercular activity against Mycobacterium tuberculosis H37Rv expressing pH sensitive ratiometric GFP assessed as reduction of intrabacterial pH after 16 hrs at pH 7.5 by spectrofluorimetric analysis; type: functional, organism-based
How it was run: (§2)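 H37Rv carrying pH-sensitive ratiometric GFP plasmid, grown to mid-log (OD580 ~0.6), diluted to OD580 ~0.3 in 7H9 at pH 7.5, 6.5 or 5.5, with or without 0.5 mM NaNO2. Compound or DMSO exposure 16 h. Fluorescence at excitation 395/emission 510 and excitation 475/emission 510; intrabacterial pH inferred from the ratio of the two readings.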

[4] = test system: Mycobacterium tuberculosis; assay: Antitubercular activity against Mycobacterium tuberculosis H37Rv assessed as disruption of membrane potential at 0.002 to 20 ug/ml after 20 mins at pH 4.5 by DiOC2-based spectrofluorimetric analysis; type: functional, organism-based; how it was run: as §1
[5] = test system: Mycobacterium tuberculosis; assay: Antitubercular activity against Mycobacterium tuberculosis H37Rv assessed as disruption of membrane potential at 0.002 to 20 ug/ml after 20 mins at pH 5.5 by DiOC2-based spectrofluorimetric analysis; type: functional, organism-based; how it was run: as §1
[6] = test system: Mycobacterium tuberculosis; assay: Antitubercular activity against Mycobacterium tuberculosis H37Rv assessed as disruption of membrane potential after 20 mins at pH 7.4 by DiOC2-based spectrofluorimetric analysis; type: functional, organism-based; how it was run: as §1
[7] = test system: Mycobacterium tuberculosis H37Rv; assay: Drug uptake in Mycobacterium tuberculosis H37Rv at 1 to 10 fold MIC after 16 hrs by LC/MS analysis; type: ADME, organism-based; conditions: in vivo
[8] = test system: Mycobacterium tuberculosis; assay: Antitubercular activity against Mycobacterium tuberculosis H37Rv; type: functional
[9] = test system: Mycobacterium tuberculosis; assay: Antitubercular activity against Mycobacterium tuberculosis H37Rv assessed as disruption of membrane potential at 0.4 ug/ml after 20 mins at pH 7.4 by DiOC2-based spectrofluorimetric analysis; type: functional, organism-based; how it was run: as §1
[10] = test system: Mycobacterium tuberculosis H37Rv; assay: Drug metabolism in Mycobacterium tuberculosis H37Rv assessed as [13C]acetylation at 1 to 10 fold MIC after 16 hrs by LC/MS analysis; type: ADME, organism-based; conditions: in vivo
[11] = test system: Mycobacterium tuberculosis; assay: Antitubercular activity against Mycobacterium tuberculosis H37Rv expressing pH sensitive ratiometric GFP assessed as reduction of intrabacterial pH at 0.002 to 20 ug/ml after 16 hrs at pH 7.5 by spectrofluorimetric analysis; type: functional, organism-based; how it was run: as §2

With `N#CC(C#N)=NNc1cccc(Cl)c1` the Activity [1] was “Active”.
In the case of `CC(=O)Oc1ccccc1C(=O)Nc1ncc([N+](=O)[O-])s1` [NITAZOXANIDE], the Drug metabolism [2] is reported as “Active”, the Activity [3] is reported as “Dose-dependent effect” and the Activity [4] is reported as “inactive”. The Activity [5] was “Active”, the Activity [6] was “Dose-dependent effect” and the Drug uptake [7] was “Active”. The MIC [8] was 1 µg/mL (≈ 3.25 µM).
`CO[C@H]1/C=C/O[C@@]2(C)Oc3c(C)c(O)c4c(O)c(c(/C=N/N5CCN(C)CC5)c(O)c4c3C2=O)NC(=O)/C(C)=C\C=C\[C@H](C)[C@H](O)[C@@H](C)[C@@H](O)[C@@H](C)[C@H](OC(C)=O)[C@@H]1C` was tested, and the Activity [9] was “inactive”.
In the case of `O=C(Nc1ncc([N+](=O)[O-])s1)c1ccccc1O` [TIZOXANIDE], the Drug metabolism [10] is reported as “Not Active”.
`O=C(Nc1ccc([N+](=O)[O-])cc1Cl)c1cc(Cl)ccc1O` was tested, and the Activity [11] was “Active”, the Activity [4] was “inactive” and the Activity [5] was “Active”. For the same compound, the Activity [6] was “Dose-dependent effect”.
